In ChEMBL document CHEMBL3593207, “Imidazole clubbed 1,3,4-oxadiazole derivatives as potential antifungal agents” (2015):
Converted amounts (≈) assume the structure as drawn.

Legend:
[1] = tested on: Candida tropicalis; assay: Antifungal activity against clinical isolates of Candida tropicalis 2356 by broth microdilution assay; assay type: functional
How it was run: (§1)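 CLSI M27-A3 broth microdilution. Compounds diluted to 1 mg/ml in 1% DMSO. Fluconazole (1 mg/ml) served as positive control, 1% DMSO as vehicle control, with media and culture controls. Triplicate at each concentration, repeated thrice. Inocula came from YPDA stocks subcultured in broth for 48 h at 37 °C.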

[2] = tested on: Candida albicans; assay: Antifungal activity against Candida albicans ATCC 10261 by broth microdilution assay; assay type: functional; how it was run: as §1
[3] = tested on: Candida albicans; assay: Antifungal activity against clinical isolates of Candida albicans 2367 by broth microdilution assay; assay type: functional; how it was run: as §1
[4] = tested on: Candida tropicalis; assay: Antifungal activity against clinical isolates of Candida tropicalis 2029 by broth microdilution assay; assay type: functional; how it was run: as §1
[5] = tested on: Candida albicans; assay: Antifungal activity against clinical isolates of Candida albicans 2323 by broth microdilution assay; assay type: functional; how it was run: as §1
[6] = tested on: Candida tropicalis; assay: Antifungal activity against Candida tropicalis ATCC 750 by broth microdilution assay; assay type: functional; how it was run: as §1
[7] = tested on: Candida albicans; assay: Antifungal activity against clinical isolates of Candida albicans 2779 by broth microdilution assay; assay type: functional; how it was run: as §1
[8] = tested on: Candida albicans; assay: Antifungal activity against clinical isolates of Candida albicans 2323 at 2 times MIC after 48 hrs by disc diffusion assay; assay type: functional
How it was run: (§2)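 Cells (10^3 cells ml−1) grown in YPD were mixed into molten agar (~40 °C) and poured into 100-mm plates. Filter discs (4 mm) were spotted with 10 µl of compound at 1/2 × MIC, MIC or 2 × MIC. Fluconazole and 1% DMSO were the controls. Plates were incubated at 37 °C for 48 h and inhibition zone diameters recorded in mm.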

[9] = tested on: Candida albicans; assay: Inhibition of ergosterol biosynthesis in Candida albicans 2779 assessed as ergosterol content at 1/2 MIC after 16 hrs by spectrophotometer analysis; assay type: functional; parameters: scale not given: the % may be the effect or the level left
How it was run: (§3)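 Cells were pelleted and washed, and wet weight taken. Pellets were saponified in 25% alcoholic KOH at 85 °C for 1 h. Sterols were extracted into n-heptane/water. Ergosterol content is expressed relative to untreated control cells.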

[10] = tested on: Candida tropicalis; assay: Inhibition of ergosterol biosynthesis in Candida tropicalis ATCC 750 assessed as ergosterol content at MIC after 16 hrs by spectrophotometer analysis; assay type: functional; parameters: scale not given: the % may be the effect or the level left
How it was run: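 Cells were harvested, washed, and wet pellet weight recorded. Pellets were saponified in 3 mL 25% alcoholic KOH at 85 °C for 1 h, then sterols extracted into n-heptane. Ergosterol is expressed relative to untreated control cells.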

[11] = tested on: Candida tropicalis; assay: Inhibition of ergosterol biosynthesis in Candida tropicalis 2356 assessed as ergosterol content at MIC after 16 hrs by spectrophotometer analysis; assay type: functional; parameters: scale not given: the % may be the effect or the level left; how it was run: as §3
[12] = tested on: Candida tropicalis; assay: Antifungal activity against Candida tropicalis ATCC 750 at 2 times MIC after 48 hrs by disc diffusion assay; assay type: functional; how it was run: as §2
[13] = tested on: Candida albicans; assay: Antifungal activity against Candida albicans ATCC 10261 at half MIC after 48 hrs by disc diffusion assay; assay type: functional; how it was run: as §2
[14] = tested on: Candida albicans; assay: Cytotoxicity against Candida albicans ATCC 10261 at MIC after 24 hrs by WST1 assay; assay type: functional
How it was run: (§4)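 Candida cells were exposed to MIC and sub-MIC levels for 24 h in microplates, then to WST-1/CEC dye for 30 min at 37 °C. Plates were shaken 1 min and the reaction stopped with 1% SDS. Formazan was read at 450 nm. % cytotoxicity = 100 × (cell control − experimental)/cell control. Triplicates, mean ± SD.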

[15] = tested on: Candida albicans; assay: Antifungal activity against clinical isolates of Candida albicans 2367 at half MIC after 48 hrs by disc diffusion assay; assay type: functional; how it was run: as §2
[16] = tested on: Candida tropicalis; assay: Cytotoxicity against Candida tropicalis ATCC 750 at 1/2 MIC after 24 hrs by WST1 assay
[17] = tested on: Candida albicans; assay: Inhibition of ergosterol biosynthesis in Candida albicans 2323 assessed as ergosterol content at MIC after 16 hrs by spectrophotometer analysis; assay type: functional; parameters: scale not given: the % may be the effect or the level left; how it was run: as §3
[18] = tested on: Candida tropicalis; assay: Antifungal activity against clinical isolates of Candida tropicalis 2029 at half MIC after 48 hrs by disc diffusion assay; assay type: functional; how it was run: as §2
[19] = tested on: Candida albicans; assay: Cytotoxicity against Candida albicans ATCC 10261 at 1/4 MIC after 24 hrs by WST1 assay; assay type: functional; how it was run: as §4
[20] = tested on: Candida tropicalis; assay: Cytotoxicity against Candida tropicalis ATCC 750 at MIC after 24 hrs by WST1 assay
[21] = tested on: Candida tropicalis; assay: Inhibition of ergosterol biosynthesis in Candida tropicalis 2029 assessed as ergosterol content at 1/2 MIC after 16 hrs by spectrophotometer analysis; assay type: functional; parameters: scale not given: the % may be the effect or the level left; how it was run: as §3
[22] = tested on: Candida tropicalis; assay: Inhibition of ergosterol biosynthesis in Candida tropicalis 2029 assessed as ergosterol content at MIC after 16 hrs by spectrophotometer analysis; assay type: functional; parameters: scale not given: the % may be the effect or the level left; how it was run: as §3
[23] = tested on: Candida albicans; assay: Antifungal activity against Candida albicans ATCC 10261 at 2 times MIC after 48 hrs by disc diffusion assay; assay type: functional; how it was run: as §2
[24] = tested on: Candida tropicalis; assay: Cytotoxicity against Candida tropicalis ATCC 750 at 1/4 MIC after 24 hrs by WST1 assay
[25] = tested on: Candida albicans; assay: Antifungal activity against clinical isolates of Candida albicans 2779 at half MIC after 48 hrs by disc diffusion assay; assay type: functional; how it was run: as §2
[26] = tested on: Candida tropicalis; assay: Inhibition of ergosterol biosynthesis in Candida tropicalis ATCC 750 assessed as ergosterol content at 1/2 MIC after 16 hrs by spectrophotometer analysis; assay type: functional; parameters: scale not given: the % may be the effect or the level left; how it was run: as §3
[27] = tested on: Candida tropicalis; assay: Antifungal activity against Candida tropicalis ATCC 750 at half MIC after 48 hrs by disc diffusion assay; assay type: functional; how it was run: as §2
[28] = tested on: Candida albicans; assay: Antifungal activity against clinical isolates of Candida albicans 2779 at MIC after 48 hrs by disc diffusion assay; assay type: functional; how it was run: as §2
[29] = tested on: Candida tropicalis; assay: Antifungal activity against clinical isolates of Candida tropicalis 2356 at MIC after 48 hrs by disc diffusion assay; assay type: functional; how it was run: as §2
[30] = tested on: Candida albicans; assay: Cytotoxicity against clinical isolates of Candida albicans 2779 at 1/4 MIC after 24 hrs by WST1 assay; assay type: functional; how it was run: as §4
[31] = tested on: Candida albicans; assay: Antifungal activity against clinical isolates of Candida albicans 2367 at MIC after 48 hrs by disc diffusion assay; assay type: functional; how it was run: as §2
[32] = tested on: Candida albicans; assay: Inhibition of ergosterol biosynthesis in Candida albicans 2367 assessed as ergosterol content at MIC after 16 hrs by spectrophotometer analysis; assay type: functional; parameters: scale not given: the % may be the effect or the level left; how it was run: as §3
[33] = tested on: Candida albicans; assay: Antifungal activity against clinical isolates of Candida albicans 2323 at MIC after 48 hrs by disc diffusion assay; assay type: functional; how it was run: as §2
[34] = tested on: Candida albicans; assay: Inhibition of ergosterol biosynthesis in Candida albicans 2779 assessed as ergosterol content at MIC after 16 hrs by spectrophotometer analysis; assay type: functional; parameters: scale not given: the % may be the effect or the level left; how it was run: as §3
[35] = tested on: Candida tropicalis; assay: Antifungal activity against clinical isolates of Candida tropicalis 2029 at MIC after 48 hrs by disc diffusion assay; assay type: functional; how it was run: as §2
[36] = tested on: Candida tropicalis; assay: Inhibition of ergosterol biosynthesis in Candida tropicalis 2356 assessed as ergosterol content at 1/2 MIC after 16 hrs by spectrophotometer analysis; assay type: functional; parameters: scale not given: the % may be the effect or the level left; how it was run: as §3
[37] = tested on: Candida albicans; assay: Inhibition of ergosterol biosynthesis in Candida albicans 2323 assessed as ergosterol content at 1/2 MIC after 16 hrs by spectrophotometer analysis; assay type: functional; parameters: scale not given: the % may be the effect or the level left; how it was run: as §3
[38] = tested on: Candida albicans; assay: Antifungal activity against clinical isolates of Candida albicans 2779 at 2 times MIC after 48 hrs by disc diffusion assay; assay type: functional; how it was run: as §2
[39] = tested on: Candida tropicalis; assay: Antifungal activity against clinical isolates of Candida tropicalis 2029 at 2 times MIC after 48 hrs by disc diffusion assay; assay type: functional; how it was run: as §2
[40] = tested on: Candida tropicalis; assay: Antifungal activity against Candida tropicalis ATCC 750 at MIC after 48 hrs by disc diffusion assay; assay type: functional; how it was run: as §2
[41] = tested on: Candida albicans; assay: Antifungal activity against Candida albicans ATCC 10261 at MIC after 48 hrs by disc diffusion assay; assay type: functional; how it was run: as §2
[42] = tested on: Candida tropicalis; assay: Antifungal activity against clinical isolates of Candida tropicalis 2356 at half MIC after 48 hrs by disc diffusion assay; assay type: functional; how it was run: as §2
[43] = tested on: Candida albicans; assay: Inhibition of ergosterol biosynthesis in Candida albicans 2367 assessed as ergosterol content at 1/2 MIC after 16 hrs by spectrophotometer analysis; assay type: functional; parameters: scale not given: the % may be the effect or the level left; how it was run: as §3
[44] = tested on: Candida albicans; assay: Inhibition of ergosterol biosynthesis in Candida albicans ATCC 10261 assessed as ergosterol content at MIC after 16 hrs by spectrophotometer analysis; assay type: functional; parameters: scale not given: the % may be the effect or the level left; how it was run: as §3
[45] = tested on: Candida tropicalis; assay: Antifungal activity against clinical isolates of Candida tropicalis 2356 at 2 times MIC after 48 hrs by disc diffusion assay; assay type: functional; how it was run: as §2
[46] = tested on: Candida albicans; assay: Inhibition of ergosterol biosynthesis in Candida albicans ATCC 10261 assessed as ergosterol content at 1/2 MIC after 16 hrs by spectrophotometer analysis; assay type: functional; parameters: scale not given: the % may be the effect or the level left; how it was run: as §3
[47] = tested on: Candida albicans; assay: Antifungal activity against clinical isolates of Candida albicans 2367 at 2 times MIC after 48 hrs by disc diffusion assay; assay type: functional; how it was run: as §2
[48] = tested on: Candida albicans; assay: Cytotoxicity against Candida albicans ATCC 10261 at 1/2 MIC after 24 hrs by WST1 assay; assay type: functional; how it was run: as §4
[49] = tested on: Candida albicans; assay: Antifungal activity against clinical isolates of Candida albicans 2323 at half MIC after 48 hrs by disc diffusion assay; assay type: functional; how it was run: as §2

CCc1ccnc(-c2nccn2Cc2nnc(-c3ccccc3)o2)c1
MIC [1]: > 1000 µg/mL | MIC [2]: > 1000 µg/mL | MIC [3]: > 1000 µg/mL | MIC [4]: > 1000 µg/mL | MIC [5]: > 1000 µg/mL | MIC [6]: > 1000 µg/mL | MIC [7]: > 1000 µg/mL

CCc1ccnc(-c2nccn2Cc2nnc(-c3ccc([N+](=O)[O-])cc3)o2)c1
inhibition zone (IZ) [8]: 9 mm | Activity [9]: 45% | Activity [10]: 100% | Activity [11]: 91% | inhibition zone (IZ) [12]: 14 mm | inhibition zone (IZ) [13]: 3 mm | Activity [14]: 57.94% | MIC [1]: 64 µg/mL (≈ 170 µM) | inhibition zone (IZ) [15]: 1 mm | MIC [2]: 8 µg/mL (≈ 21.3 µM) | Activity [16]: 35.57% | Activity [17]: 87% | inhibition zone (IZ) [18]: 3 mm | Activity [19]: 16.88% | Activity [20]: 57.94% | Activity [21]: 52% | Activity [22]: 89% | inhibition zone (IZ) [23]: 15 mm | Activity [24]: 15.6% | inhibition zone (IZ) [25]: 2 mm | Activity [26]: 57% | inhibition zone (IZ) [27]: 1 mm | inhibition zone (IZ) [28]: 8 mm | inhibition zone (IZ) [29]: 4 mm | Activity [30]: 8.02% | MIC [3]: 16 µg/mL (≈ 42.5 µM) | inhibition zone (IZ) [31]: 5 mm | MIC [4]: 16 µg/mL (≈ 42.5 µM) | Activity [32]: 86% | MIC [5]: 16 µg/mL (≈ 42.5 µM) | inhibition zone (IZ) [33]: 5 mm | Activity [34]: 89% | inhibition zone (IZ) [35]: 8 mm | Activity [36]: 59% | Activity [37]: 31% | inhibition zone (IZ) [38]: 11 mm | inhibition zone (IZ) [39]: 12 mm | MIC [6]: 16 µg/mL (≈ 42.5 µM) | inhibition zone (IZ) [40]: 9 mm | inhibition zone (IZ) [41]: 11 mm | inhibition zone (IZ) [42]: 1 mm | Activity [43]: 47% | Activity [44]: 99% | MIC [7]: 32 µg/mL (≈ 85 µM) | inhibition zone (IZ) [45]: 9 mm | Activity [46]: 43% | inhibition zone (IZ) [47]: 8 mm | Activity [48]: 35.57% | inhibition zone (IZ) [49]: 0 mm
